Many of the other results were omitted from the sample, so hits are more common in it than they were.
TbMetRS inhib = T. brucei MetRS inhibitors, primary screen, biochemical, luminescence | methionyl-tRNA synthetase (Trypanosoma brucei brucei) | purified T. brucei MetRS, ATP depletion, Kinase-Glo luminescence | inhibition, % at 11.9 µM | actives 0.4% (n = 360,000);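 active = inhibition above a per-plate cutoff of the control wells' mean inhibition plus 3 SD, cut at about 5.5% in these data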;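 note: 0% = DMSO wells median and 100% = median of wells with control inhibitor compound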
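Material: parasite MetRS enzyme / Replication: singlicate, one well per compound / Signal: luminescence of leftover ATP / Schedule: 2 h aminoacylation at 25 °C after 15 min preincubation / Medium: HEPES-MgCl2-KCl buffer plus DTT, spermine, BSA, pyrophosphatase / Doses: 11.9 µM single point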
CHOP UPR activ = activators of apoptotic CHOP UPR arm, primary screen, cell-based, CHO-CHOP luciferase reporter, luminescence, uHTS | actives 0.34% (n = 330,000) | UPR activation; percent of tunicamycin response over DMSO baseline | activation, % at 10 µM;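 active = at 10 µM dose, activation of 40% or more, normalized to positive control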;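 note: 100% = tunicamycin at 10 µg/mL and 0% = DMSO alone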
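System: CHO CHOP reporter cells. Amount: 500 cells per well. Buffer or medium: F12 medium, 10% FBS. Compound dosing: one dose, 10 µM in 0.5% DMSO. Incubation: 6 h compound exposure at 37 °C after overnight seeding. Technique: Steady-Glo luciferase luminescence. Benchmarks: tunicamycin and DMSO controls.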
XBP1 UPR activ = activators of adaptive XBP1 UPR arm, primary screen, cell-based, CHO-XBP1 luciferase reporter, luminescence, uHTS | IRE1-XBP1 UPR activation; percent of tunicamycin response, DMSO as zero | activation, % at 20 µM | actives 0.33% (n = 330,000) | AID 463104, 2010;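 active = versus positive control, 20 µM dose yields 30% or more activation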;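 note: 100% = tunicamycin at 10 µg/mL and 0% = DMSO only wells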
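Material: IRE1-XBP1 luciferase reporter CHO line / Quantity: one thousand reporter cells per well / Buffer or medium: F12 with 10% serum / Compound: 20 µM single concentration, DMSO 1% / Times: 6 h treatment, 37 °C / Detection: Steady-Glo luciferase glow luminescence, 10 min after reagent addition / Benchmarks: tunicamycin high, DMSO low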
CHOP inh = inhibitors of CHOP promoter induction, primary screen, cell-based, unfolded protein response, luciferase reporter; actives 3.8% (n = 220,000); inhibition, % at 10 µM; AID 2732, 2010; CHO-K1 CHOP-promoter luciferase, tunicamycin-induced, 15-18 h;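 active = compounds that reduced the stress-induced luciferase reporter signal by more than about 70% of percent inhibition, limit read from the data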;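 note: 0% = tunicamycin plus vehicle and 100% = wells without tunicamycin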
V-ATPase pH = regulators of yeast V-ATPase proton pumping, primary screen, pHLuorin cytosolic pH fluorescence. actives 0.37% (n = 350,000). response, % at 10 µM. S. cerevisiae; in the data active = response mostly above about 7.3%, no sharp cut-off; inactive = mostly below about 5.4%; note: actives read high
XBP1 UPR conf = IRE1-XBP1 UPR arm activators, confirmation, cell-based, CHO-XBP1 luciferase reporter, luminescence, single concentration; actives 63% (n = 1,000); activation, % at 20 µM; shares compounds with XBP1 UPR activ; AID 485299, 2010;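 active = reporter signal at least 30% of the positive control's activation in two or more of four replicate wells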;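 note: plate controls were DMSO negative control for no effect and tunicamycin 10 µg/mL positive control for full effect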
Starred values were filed as active, the others as inactive; nt = no result shown.

SMILES	TbMetRS inhib	CHOP UPR activ	XBP1 UPR activ	CHOP inh	V-ATPase pH	XBP1 UPR conf
Cc1ccc2c(c1)C(=O)C(=O)N2Cc1ccc(Br)cc1	0.4	2.0	52.4*	nt	-6.3	39.9*
COc1ccccc1OCC(=O)Sc1ccc(C)cc1	-0.4	7.5	33.9*	75.4*	9.3	19.0
O=C(Nc1ccc(Cl)cc1)Nc1ccccc1Sc1ncc([N+](=O)[O-])s1	0.2	11.6	39.7*	36.8	0.3	31.3*
C[C@H]1CN([C@@H](C)CO)C(=O)c2cc(Br)cnc2O[C@@H]1CN(C)C(=O)C1CCC1	-0.2	nt	nt	nt	-2.6	nt
O=C(Nc1ccc2c(c1)OCO2)c1cc(-c2ccc(O)cc2)on1	0.6	4.8	35.6*	nt	-0.1	10.5
Cc1[nH]c2ccccc2c1/C=N\NC(=O)c1ccccc1Cl	-0.1	nt	nt	nt	-2.5	nt
CCOC(=O)c1nnc(-c2ccc(C)cc2)nc1Sc1ccccc1Cl	-0.8	24.9	33.0*	53.7	-4.0	47.9*
Cc1c(CCOC(=O)C23CC4(C)CC(C)(CC(C)(C4)C2)C3)sc[n+]1CC(=O)c1ccccc1	0.0	-1.2	39.5*	3.5	1.0	64.8*
Cc1ccc(-n2c(C3CC3c3ccc(Cl)cc3)n[nH]c2=S)cc1 (stereo not drawn)	-0.3	-0.9	-2.5	40.4	-0.3	nt
O=c1c2ccccc2nc(CSc2nnnn2-c2ccccc2)n1-c1ccccc1Cl	-1.4	34.9	52.4*	70.7*	4.7	22.4
CCOC(=O)c1sc(NC(=O)CN2C(=O)NC3(CCC(C)CC3)C2=O)c(C(=O)OCC)c1C (stereo not drawn)	-0.4	12.1	30.8*	nt	0.4	23.7
CCNC(=O)C1CCCN(C(=O)c2ccc(OC(F)F)cc2)CC1 (stereo not drawn)	-0.1	nt	nt	nt	nt	nt
Cc1ccc(-c2nnn(CC(=O)N(Cc3cccs3)C(C(=O)NC3CCCCC3)c3ccco3)n2)o1 (stereo not drawn)	-0.9	0.8	47.8*	17.2	2.7	38.5*
CCCCC1=CC2=C(c3ccco3)C(=O)C(C)(OC(=O)c3ccc(OC)cc3)C(=O)C2=CN1CC(C)C (stereo not drawn)	-0.2	18.6	32.7*	78.5*	2.5	-1.7
C[C@@H]1C[C@H]2[C@@H]3CCC4=CC(=O)C=C[C@]4(C)[C@@]3(Cl)[C@@H](O)C[C@]2(C)[C@@]1(OC(=O)c1ccco1)C(=O)CCl	-0.4	5.5	78.6*	nt	-2.7	58.2*
N#Cc1cnn2c1nc(N1CCCCC1)c1ccccc12	-0.4	14.4	46.8*	52.3	-5.1	41.2*
CCn1nc(C)cc1C(=O)Sc1cccc(Cl)c1	-0.1	5.4	48.9*	-33.5	1.8	5.0
CCOc1cc(/C=N\Nc2ccc([N+](=O)[O-])cc2)ccc1OCC(=O)Nc1ccc(C)c(C)c1	-1.4	6.8	44.4*	27.0	-2.5	66.4*
Cc1cccc(C)c1NC(=O)c1ccc2sc([C@@H]3O[C@H](CO)[C@H](O)[C@H](O)[C@H]3O)nc2c1	0.0	nt	nt	nt	nt	nt
O=C(COc1ccc(Cl)cc1Cl)NN=C1c2ccccc2-c2ccccc21	0.6	7.2	88.7*	85.5*	1.0	96.0*
CC1(C(=O)NCc2ccccc2)CCC(=O)N1C1CCN(Cc2ccccc2)CC1 (stereo not drawn)	-0.2	nt	nt	nt	nt	nt
Cc1cc(C)c(C)c(S(=O)(=O)NCc2ccc(C(=O)N3CCCCC3)cc2)c1C	0.3	1.3	-2.5	21.5	0.6	nt
O=C(C[n+]1ccc(-c2cc(C(=O)Nc3cccc(C(F)(F)F)c3)c3ccccc3n2)cc1)c1cccc([N+](=O)[O-])c1	-0.9	11.0	105.9*	81.5*	6.2	91.0*
CCOC(=O)c1c(NC(=O)c2cc3n(n2)C(C(F)(F)F)CC(c2cccs2)N3)sc(C)c1C (stereo not drawn)	-0.3	32.9	33.3*	59.5	2.5	205.8*
CC1=CC(C)(C)n2c(O)c(N=NC(N)=S)c3cc(C)cc1c32	-0.3	22.2	31.1*	35.0	0.2	2.8
SMILES	TbMetRS inhib	CHOP UPR activ	XBP1 UPR activ	CHOP inh	V-ATPase pH	XBP1 UPR conf
CCOc1ccc(CNC(=O)C2CCN(c3nn4c(=O)cc(C)nc4s3)CC2)cc1	0.1	3.0	-2.2	nt	-0.1	nt
Fc1ccc(-c2csc(NC(=S)Nc3ccccc3)n2)cc1	0.3	2.4	6.3	nt	3.6	nt
COc1ccc(OC)c(C2CC(c3c(-c4ccccc4)c4cc(Cl)ccc4[nH]c3=O)=NN2S(C)(=O)=O)c1 (stereo not drawn)	-0.6	1.7	54.5*	-1.4	-2.4	20.5
CCCCN1C(=O)C(=O)c2cc(Cl)ccc21	0.3	6.8	42.4*	nt	0.3	38.5*
O/N=C/c1ccc(OCc2ccccc2)c(Br)c1	1.1	nt	nt	27.5	3.5	nt
O=C(NCC1CC1)c1cccc2c1C(=O)c1ccc(-c3ccc(OC(F)(F)F)cc3)cc1S2(=O)=O	-0.3	20.5	40.6*	nt	-0.7	41.8*
Cc1ccc(S(=O)(=O)N2c3ccccc3OC(C(=O)OC(C)(C)C)(C(=O)OC(C)(C)C)C2CC(=O)c2ccccc2)cc1 (stereo not drawn)	-0.5	nt	nt	nt	nt	nt
CC(=O)c1c(C)[nH]c(C(=O)NCc2ccc(Cl)cc2)c1C	-0.3	nt	nt	nt	-2.6	nt
FC(F)(F)c1nc2ccccc2n2c(-c3ccc(Cl)cc3)nnc12	-1.4	13.4	46.6*	29.0	0.4	53.7*
CC(C)C[C@H](NC(=O)c1nc[nH]c1C(=O)N[C@@H](CC(C)C)C(=O)OC(C)(C)C)C(=O)OC(C)(C)C	-0.2	7.2	44.9*	28.0	-6.5	25.5
Cc1cc(N(C)C)cc(C)c1N=Nc1cc[n+]([O-])cc1	0.2	nt	nt	nt	-3.6	nt
O=c1cc(N2CCc3ccccc3C2)[nH]c(=O)n1Cc1ccc(F)cc1	-0.3	-1.6	42.5*	-0.9	-3.1	-0.5
O=C(CN1C(=O)/C(=C/c2ccc(Cl)cc2)SC1=S)NC1C=CS(=O)(=O)C1 (stereo not drawn)	-0.7	1.8	44.0*	nt	-4.0	2.9
CC(C)c1ccc(NC(=O)CCNS(=O)(=O)c2cccc3nonc23)cc1	1.6	-0.1	0.4	32.7	-2.6	nt
Cc1ccc(C)c(NC(=S)c2ccc3ccccc3n2)c1	0.3	4.1	1.8	-38.3	-1.8	nt
O=c1cc(-c2ccccc2Cl)oc2cc(O)cc(O)c12	0.5	0.8	5.1	27.7	0.0	nt
CC1C/C(=N/Nc2nc3ccccc3[nH]2)CC(C)(C)C1 (stereo not drawn)	0.6	3.3	33.6*	-32.1	0.6	31.3*
Cc1ccccc1NC(=O)Nc1nnc(Cc2ccc([N+](=O)[O-])cc2)s1	0.3	4.8	72.5*	90.8*	2.8	3.1
